Measured values from publication PMC3158287 (Nature chemical biology, 2011).
Each block holds one molecule with its values, some of them ahead of it. Peptide text beside a SMILES is read from it. * marks the point of attachment. Cbz = O=C(OCc1ccccc1)*

Legend:
OSBP [1] = target: T1, OSBP (Homo sapiens, UniProt P22059); test: OSBP protein levels by western blotting; format: cell-based; conditions: HCT-116 cells; 25-OHC 10 μM
T1 sequence (P22059 1-807): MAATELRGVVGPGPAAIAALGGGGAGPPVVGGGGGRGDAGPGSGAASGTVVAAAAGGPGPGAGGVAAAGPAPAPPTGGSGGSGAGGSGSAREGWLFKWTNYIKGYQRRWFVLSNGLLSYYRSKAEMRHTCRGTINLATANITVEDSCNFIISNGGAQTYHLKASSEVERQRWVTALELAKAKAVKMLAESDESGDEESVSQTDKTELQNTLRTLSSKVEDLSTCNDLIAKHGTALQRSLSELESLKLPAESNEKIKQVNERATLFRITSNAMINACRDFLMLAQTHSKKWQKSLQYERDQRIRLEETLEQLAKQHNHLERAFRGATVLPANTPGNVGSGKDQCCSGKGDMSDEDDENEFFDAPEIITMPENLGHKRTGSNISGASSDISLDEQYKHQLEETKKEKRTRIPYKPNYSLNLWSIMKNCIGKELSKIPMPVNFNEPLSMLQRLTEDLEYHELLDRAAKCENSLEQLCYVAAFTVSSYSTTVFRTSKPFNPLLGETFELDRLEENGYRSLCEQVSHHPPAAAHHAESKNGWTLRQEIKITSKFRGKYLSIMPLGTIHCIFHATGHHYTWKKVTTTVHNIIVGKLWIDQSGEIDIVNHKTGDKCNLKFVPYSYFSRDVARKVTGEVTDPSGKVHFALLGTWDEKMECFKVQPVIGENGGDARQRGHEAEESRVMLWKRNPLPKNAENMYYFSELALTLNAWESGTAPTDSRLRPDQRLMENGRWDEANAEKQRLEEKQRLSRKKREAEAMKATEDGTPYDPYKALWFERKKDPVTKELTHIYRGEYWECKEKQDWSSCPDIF
Method in brief: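 HCT-116 cells were treated with test compound at 50 nM or 10 nM over a time course including 24 h. Some samples also received proteasome inhibitor MG-132 or lactacystin. OSBP was measured by western blotting with polyclonal rabbit anti-OSBP (N-terminus) antibody. Data are n = 3, compared with vehicle-treated cells by two-tailed Student's t-test.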

HCT-116 cells = test: Suppression of antiproliferative activity by 25-OHC coadministration; format: cell-based, human; conditions: HCT-116 and HeLa cell lines
Method in brief: (§1)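 HCT-116 p21+/+ and p21−/− cells were seeded in 96-well plates and rested 24 h. A time-zero plate was read with CellTiter-Blue (resazurin) after 90 min at 37 °C, fluorescence 544 nm ex / 590 nm em. Serially diluted test compound was added as 4× solution. Viability was re-read at 48 h and GI50 derived. For coadministration, 10 μM 25-OHC was added with test compound at 250 nM or 10 nM.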

OSBP-Myc-His = target: T2, OSBP-Myc-His (Homo sapiens, UniProt P22059); test: [3H]25-OHC charcoal-dextran binding assay, wild-type OSBP-Myc-His
T2 sequence (P22059 1-807): T1 sequence (P22059 1-807)

ORP4L-Myc-His = target: T3, ORP4L-Myc-His (Homo sapiens, UniProt Q969R2); test: [3H]25-OHC charcoal-dextran binding assay, ORP4L-Myc-His
T3 sequence (Q969R2 1-916): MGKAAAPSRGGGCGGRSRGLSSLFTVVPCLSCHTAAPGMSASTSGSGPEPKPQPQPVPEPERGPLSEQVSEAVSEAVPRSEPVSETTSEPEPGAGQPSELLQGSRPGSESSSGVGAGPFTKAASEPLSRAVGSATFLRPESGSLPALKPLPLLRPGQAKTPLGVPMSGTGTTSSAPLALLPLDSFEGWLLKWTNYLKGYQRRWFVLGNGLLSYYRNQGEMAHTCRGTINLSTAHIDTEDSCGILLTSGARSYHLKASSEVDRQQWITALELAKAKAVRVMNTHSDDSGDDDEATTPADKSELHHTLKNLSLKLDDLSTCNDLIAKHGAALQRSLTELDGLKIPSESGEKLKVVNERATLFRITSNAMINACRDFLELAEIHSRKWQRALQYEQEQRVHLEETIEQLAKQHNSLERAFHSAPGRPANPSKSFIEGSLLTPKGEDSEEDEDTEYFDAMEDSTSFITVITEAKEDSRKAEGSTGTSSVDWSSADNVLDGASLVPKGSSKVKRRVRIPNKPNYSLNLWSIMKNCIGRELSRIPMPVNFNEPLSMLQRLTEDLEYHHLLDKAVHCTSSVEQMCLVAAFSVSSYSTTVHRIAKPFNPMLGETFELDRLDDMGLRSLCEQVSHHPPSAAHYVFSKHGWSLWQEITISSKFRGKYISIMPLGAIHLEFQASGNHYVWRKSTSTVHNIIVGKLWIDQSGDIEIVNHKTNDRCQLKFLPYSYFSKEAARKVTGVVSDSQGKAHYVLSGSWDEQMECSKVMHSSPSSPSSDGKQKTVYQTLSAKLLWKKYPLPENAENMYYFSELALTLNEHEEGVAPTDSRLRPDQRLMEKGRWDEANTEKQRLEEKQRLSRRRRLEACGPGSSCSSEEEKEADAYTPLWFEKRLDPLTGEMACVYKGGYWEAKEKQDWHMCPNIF

HCT-116 p21^−/− cells = test: Cell viability assay, HCT-116 p21-/-; format: cell-based, human; conditions: GI50 after 48 h
Method in brief: as §1

OSBP [2] = target: T1, OSBP; test: OSBP localization by immunofluorescence microscopy, HCT-116; format: cell-based; conditions: HCT-116 cells, 4 h; 5 μM schweinfurthin A, 10 nM OSW-1, 20 nM cephalostatin 1
Method in brief: (§2)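 Cells on coverslips were grown 72 h, then given test compound or vehicle (4 h for HCT-116). They were fixed 10 min in 3.7% formaldehyde/PBS and permeabilised 5 min in 0.5% Triton X-100. Blocking used Image-iT FX, then 1% BSA/PBS. Rabbit anti-OSBP (N-terminus) and mouse anti-p230 were applied overnight at 4 °C, then Alexa Fluor secondaries for 60 min with Hoechst 33258. Imaging was by confocal microscopy.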

human cancer cell lines = conditions: cited from earlier work
OSBP [3] = target: T1, OSBP; test: OSBP localization by immunofluorescence microscopy, A549; format: cell-based; conditions: A549 cells
Method in brief: as §2

[4] = system: HCT-116 p21^−/− cells stably transfected with shOSBP or shNT; test: OSBP shRNA knockdown and dose-shift experiment; format: cell-based, human; conditions: 72 h
Method in brief: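 HCT-116 p21−/− cells were stably transfected with OSBP-targeting or nontargeting shRNA in the pSIREN-RetroQ vector. […] Values are mean ± s.d. of 3–4 experiments, compared with shNT cells by two-tailed Student's t-test.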

[5] = system: HeLa cells overexpressing wild-type OSBP; test: Overexpression-viability assay, wild-type OSBP-Myc-His; format: cell-based, human; conditions: 48 h, versus lacZ
[6] = system: HeLa cells overexpressing ORP4L; test: Overexpression-viability assay, ORP4L-Myc-His; format: cell-based, human; conditions: 48 h, versus lacZ
[7] = system: sphingomyelin biosynthesis in CHO-K1 cells; test: Sphingomyelin biosynthesis, [3H]serine pulse labeling, CHO-K1; format: cell-based, Chinese hamster

SMILES: CC(C)C[C@@H](C=O)NC(=O)[C@H](CC(C)C)NC(=O)[C@H](CC(C)C)NC(=O)OCc1ccccc1 [MG-132, reference compound] (Cbz-Leu-Leu-Leu-aldehyde)
Effect on OSBP levels (compound alone) (OSBP [1]): did not affect OSBP concentrations

SMILES: C[C@H]1CCC/C=C/[C@@H]2C[C@H](O)C[C@H]2[C@H](O)/C=C/C(=O)O1 [brefeldin A, reference compound]
Effect of 25-OHC coadministration on antiproliferative activity (HCT-116 cells): did not affect

Effect on OSBP levels (compound alone) (OSBP [1]): did not affect OSBP concentrations
SMILES: CC(=O)N[C@@H](CSC(=O)[C@]1([C@@H](O)C(C)C)NC(=O)[C@H](C)[C@@H]1O)C(=O)O [lactacystin, reference compound]

SMILES: CC1C2C(CC3C4CCC5Cc6nc7c(nc6CC5(C)C4CC(O)C32C)CC2CC(O)C3C4=CC5OC6(CCC(C)(O)CO6)C(C)C5(O)C4(C)C(O)CC3C2(C)C7)OC12CCC(C)(C)O2 (stereo not shown) [ritterazine B]
Ki (OSBP-Myc-His): 28 ± 4 nM | Ki (ORP4L-Myc-His): > 360 nM | p21^−/− selectivity of growth inhibition (HCT-116 p21^−/− versus wild-type) (HCT-116 p21^−/− cells): selectively growth-inhibitory | OSBP localization (OSBP [2]): This effect was also observed | GI50 (half-maximal inhibitory concentration) (human cancer cell lines): nanomolar range

SMILES: COc1cc(/C=C/c2cc(O)c(C/C=C(\C)CCC=C(C)C)c(O)c2)cc2c1O[C@]1(C)C[C@@H](O)[C@@H](O)C(C)(C)[C@H]1C2 [schweinfurthin B]
OSBP localization (OSBP [3]): perinuclear OSBP staining similar to that seen with 25-OHC | GI50 (half-maximal inhibitory concentration) (human cancer cell lines): nanomolar range

SMILES: CC(=O)O[C@H]1C(=O)[C@@]2(C)[C@H]([C@H](OC(=O)c3ccccc3)[C@]3(O)C[C@H](OC(=O)[C@H](O)[C@@H](NC(=O)c4ccccc4)c4ccccc4)C(C)=C1C3(C)C)[C@]1(OC(C)=O)CO[C@@H]1C[C@@H]2O [taxol, reference compound]
Sensitization by OSBP shRNA knockdown (GI50 shift shOSBP vs shNT) [4]: not affected | Desensitization factor by OSBP overexpression (relative GI30) [5]: not affected | Desensitization factor by ORP4L overexpression (relative GI30) [6]: not affected | Effect of 25-OHC coadministration on antiproliferative activity (HCT-116 cells): did not affect | Inhibition of sphingomyelin biosynthesis (control cytotoxic / ER stress agents) [7]: did not occur

SMILES: C/C=C(/C)C(=O)O[C@H]1C(C)=C2[C@H]([C@@H]1OC(=O)CCCCCCC)[C@@](C)(OC(C)=O)C[C@H](OC(=O)CCC)[C@@]1(O)[C@H]2OC(=O)[C@@]1(C)O [thapsigargin]
Inhibition of sphingomyelin biosynthesis (control cytotoxic / ER stress agents) [7]: did not occur
